{"source": "ChEMBL document CHEMBL1150693", "about": "“Structures of new dammarane-type Triterpene Saponins from the flower buds of Panax notoginseng and hepatoprotective effects of principal Ginseng Saponins” (2003)", "format_in_all_cases": "functional", "conditions_in_all_cases": "route intraperitoneal", "key": {"Mus musculus [1]": {"system": "Mus musculus", "test": "Hepatoprotective activity against D-galactosamine/LPS-induced liver injury in ddY mouse assessed as inhibition of serum alanine transaminase level at 100 mg/kg, ip administered 1 hr before D-galactosamine/LPS challenge by Reitman-Frankel method", "outline": "(§1)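 Male ddY mice (about 25-27 g) fasted 20 h; liver injury induced by i.p. D-GalN (350 mg/kg) plus LPS (10 µg/kg, Salmonella enteritidis) in saline. Test sample given i.p. 1 h before challenge. Blood taken from infraorbital venous plexus 10 h after D-GalN/LPS; sALT and sAST measured by Reitman-Frankel method (Karmen units). Mean ± SEM; one-way ANOVA with Dunnett's test.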"}, "Mus musculus [2]": {"system": "Mus musculus", "test": "Hepatoprotective activity against D-galactosamine/LPS-induced liver injury in ddY mouse assessed as inhibition of serum aspartate transaminase level at 100 mg/kg, ip administered 1 hr before D-galactosamine/LPS challenge by Reitman-Frankel method", "outline": "as §1"}, "Mus musculus [3]": {"system": "Mus musculus", "test": "Hepatoprotective activity against D-galactosamine/LPS-induced liver injury in ddY mouse assessed as inhibition of serum alanine transaminase level at 50 mg/kg, ip administered 1 hr before D-galactosamine/LPS challenge by Reitman-Frankel method", "outline": "as §1"}, "Mus musculus [4]": {"system": "Mus musculus", "test": "Hepatoprotective activity against D-galactosamine/LPS-induced liver injury in ddY mouse assessed as inhibition of serum aspartate transaminase level at 50 mg/kg, ip administered 1 hr before D-galactosamine/LPS challenge by Reitman-Frankel method", "outline": "as §1"}, "Mus musculus [5]": {"system": "Mus musculus", "test": "Hepatoprotective activity against D-galactosamine/LPS-induced liver injury in ddY mouse assessed as inhibition of serum alanine transaminase level at 20 mg/kg, ip administered 1 hr before D-galactosamine/LPS challenge by Reitman-Frankel method", "outline": "(§2)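 Male ddY mice (about 25-27 g) fasted 20 h; liver injury induced by ip D-GalN (350 mg/kg) plus LPS (10 µg/kg, Salmonella enteritidis) in saline. Sample given ip 1 h before D-GalN/LPS. Blood drawn from infraorbital venous plexus 10 h after challenge; sALT and sAST measured by Reitman-Frankel kit, in Karmen units; % inhibition reported. Means ± SEM; one-way ANOVA with Dunnett's test.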"}, "Mus musculus [6]": {"system": "Mus musculus", "test": "Hepatoprotective activity against D-galactosamine/LPS-induced liver injury in ddY mouse assessed as inhibition of serum aspartate transaminase level at 20 mg/kg, ip administered 1 hr before D-galactosamine/LPS challenge by Reitman-Frankel method", "outline": "as §2"}}}
{"smiles": "CC(C)=CCC[C@](C)(O[C@@H]1O[C@H](CO)[C@@H](O)[C@H](O)[C@H]1O)[C@H]1CC[C@]2(C)[C@@H]1[C@H](O)C[C@@H]1[C@@]3(C)CC[C@H](O)C(C)(C)[C@@H]3[C@@H](O[C@@H]3O[C@H](CO)[C@@H](O)[C@H](O)[C@H]3O[C@@H]3O[C@H](CO)[C@@H](O)[C@H](O)[C@H]3O)C[C@]12C", "values": [{"measurement": "inhibition in vivo at 100 mg/kg", "setting": "Mus musculus [1]", "result": 34, "unit": "%"}, {"measurement": "inhibition in vivo at 100 mg/kg", "setting": "Mus musculus [2]", "result": 40, "unit": "%"}]}
{"smiles": "CC(C)=CCC[C@](C)(O[C@@H]1O[C@H](CO[C@@H]2O[C@H](CO)[C@@H](O)[C@H](O)[C@H]2O)[C@@H](O)[C@H](O)[C@H]1O)[C@H]1CC[C@]2(C)[C@@H]1[C@H](O)C[C@@H]1[C@@]3(C)CC[C@H](O[C@@H]4O[C@H](CO)[C@@H](O)[C@H](O)[C@H]4O[C@@H]4O[C@H](CO)[C@@H](O)[C@H](O)[C@H]4O)C(C)(C)[C@@H]3CC[C@]12C", "note": "[GINSENOSIDE RB1]", "values": [{"measurement": "inhibition in vivo at 100 mg/kg", "setting": "Mus musculus [1]", "result": 33, "unit": "%"}, {"measurement": "inhibition in vivo at 100 mg/kg", "setting": "Mus musculus [2]", "result": 40, "unit": "%"}]}
{"smiles": "CC(C)=CCC[C@](C)(O[C@@H]1O[C@H](CO[C@@H]2OC[C@@H](O)[C@H](O)[C@H]2O)[C@@H](O)[C@H](O)[C@H]1O)[C@H]1CC[C@]2(C)[C@@H]1[C@H](O)C[C@@H]1[C@@]3(C)CC[C@H](O[C@@H]4O[C@H](CO)[C@@H](O)[C@H](O)[C@H]4O[C@@H]4O[C@H](CO)[C@@H](O)[C@H](O)[C@H]4O)C(C)(C)[C@@H]3CC[C@]12C", "note": "[GINSENOSIDE RB3]", "values": [{"measurement": "inhibition in vivo at 50 mg/kg", "setting": "Mus musculus [3]", "result": 77, "unit": "%"}, {"measurement": "inhibition in vivo at 100 mg/kg", "setting": "Mus musculus [1]", "result": 91, "unit": "%"}, {"measurement": "inhibition in vivo at 50 mg/kg", "setting": "Mus musculus [4]", "result": 72, "unit": "%"}, {"measurement": "inhibition in vivo at 100 mg/kg", "setting": "Mus musculus [2]", "result": 80, "unit": "%"}]}
{"smiles": "CC(C)=CCC[C@](C)(O[C@@H]1O[C@H](CO[C@@H]2O[C@@H](CO)[C@H](O)[C@H]2O)[C@@H](O)[C@H](O)[C@H]1O)[C@H]1CC[C@]2(C)[C@@H]1[C@H](O)C[C@@H]1[C@@]3(C)CC[C@H](O[C@@H]4O[C@H](CO)[C@@H](O)[C@H](O)[C@H]4O[C@@H]4O[C@H](CO)[C@@H](O)[C@H](O)[C@H]4O)C(C)(C)[C@@H]3CC[C@]12C", "note": "[GINSENOSIDE RC]", "values": [{"measurement": "inhibition in vivo at 50 mg/kg", "setting": "Mus musculus [3]", "result": 77, "unit": "%"}, {"measurement": "inhibition in vivo at 100 mg/kg", "setting": "Mus musculus [1]", "result": 89, "unit": "%"}, {"measurement": "inhibition in vivo at 50 mg/kg", "setting": "Mus musculus [4]", "result": 80, "unit": "%"}, {"measurement": "inhibition in vivo at 100 mg/kg", "setting": "Mus musculus [2]", "result": 87, "unit": "%"}]}
{"smiles": "CC(C)=CCC[C@](C)(O[C@@H]1O[C@H](CO)[C@@H](O)[C@H](O)[C@H]1O)[C@H]1CC[C@]2(C)[C@@H]1[C@H](O)C[C@@H]1[C@@]3(C)CC[C@H](O[C@@H]4O[C@H](CO)[C@@H](O)[C@H](O)[C@H]4O[C@@H]4O[C@H](CO)[C@@H](O)[C@H](O)[C@H]4O)C(C)(C)[C@@H]3CC[C@]12C", "note": "[GINSENOSIDE RD]", "values": [{"measurement": "inhibition in vivo at 100 mg/kg", "setting": "Mus musculus [1]", "result": 97, "unit": "%"}, {"measurement": "inhibition in vivo at 100 mg/kg", "setting": "Mus musculus [2]", "result": 93, "unit": "%"}]}
{"smiles": "CC(C)=CCC[C@](C)(O[C@@H]1O[C@H](CO)[C@@H](O)[C@H](O)[C@H]1O)[C@H]1CC[C@]2(C)[C@@H]1[C@H](O)C[C@@H]1[C@@]3(C)CC[C@H](O)C(C)(C)[C@@H]3[C@@H](O[C@@H]3O[C@H](CO)[C@@H](O)[C@H](O)[C@H]3O[C@@H]3O[C@@H](C)[C@H](O)[C@@H](O)[C@H]3O)C[C@]12C", "note": "[GINSENOSIDE RE]", "values": [{"measurement": "inhibition in vivo at 100 mg/kg", "setting": "Mus musculus [1]", "result": 92, "unit": "%"}, {"measurement": "inhibition in vivo at 100 mg/kg", "setting": "Mus musculus [2]", "result": 90, "unit": "%"}]}
{"smiles": "CC(C)=CCC[C@](C)(O[C@@H]1O[C@H](CO)[C@@H](O)[C@H](O)[C@H]1O)[C@H]1CC[C@]2(C)[C@@H]1[C@H](O)C[C@@H]1[C@@]3(C)CC[C@H](O)C(C)(C)[C@@H]3[C@@H](O[C@@H]3O[C@H](CO)[C@@H](O)[C@H](O)[C@H]3O)C[C@]12C", "note": "[GINSENOSIDE RG1]", "values": [{"measurement": "inhibition in vivo at 100 mg/kg", "setting": "Mus musculus [1]", "result": 30, "unit": "%"}, {"measurement": "inhibition in vivo at 100 mg/kg", "setting": "Mus musculus [2]", "result": 12, "unit": "%"}]}
{"smiles": "CC(C)=CCC[C@](C)(O)[C@H]1CC[C@]2(C)[C@@H]1[C@H](O)C[C@@H]1[C@@]3(C)CC[C@H](O)C(C)(C)[C@@H]3[C@@H](O[C@@H]3O[C@H](CO)[C@@H](O)[C@H](O)[C@H]3O)C[C@]12C", "note": "[GINSENOSIDE RH1]", "values": [{"measurement": "inhibition in vivo at 100 mg/kg", "setting": "Mus musculus [1]", "result": 93, "unit": "%"}, {"measurement": "inhibition in vivo at 100 mg/kg", "setting": "Mus musculus [2]", "result": 90, "unit": "%"}]}
{"smiles": "CC(C)=CCC[C@](C)(O[C@@H]1O[C@H](CO[C@@H]2O[C@H](CO)[C@@H](O)[C@H](O)[C@H]2O)[C@@H](O)[C@H](O)[C@H]1O)[C@H]1CC[C@]2(C)[C@@H]1[C@H](O)C[C@@H]1[C@@]3(C)CC[C@H](O[C@@H]4O[C@H](CO)[C@@H](O)[C@H](O)[C@H]4O)C(C)(C)[C@@H]3CC[C@]12C", "note": "[GYPENOSIDE XVII]", "values": [{"measurement": "inhibition in vivo at 100 mg/kg", "setting": "Mus musculus [1]", "result": 95, "unit": "%"}, {"measurement": "inhibition in vivo at 100 mg/kg", "setting": "Mus musculus [2]", "result": 91, "unit": "%"}]}
{"smiles": "C[C@]12CCC(=O)C=C1CC[C@@H]1[C@@H]2[C@@H](O)C[C@@]2(C)[C@H]1CC[C@]2(O)C(=O)CO", "note": "[HYDROCORTISONE]", "values": [{"measurement": "inhibition in vivo at 20 mg/kg", "setting": "Mus musculus [5]", "result": 99, "unit": "%"}, {"measurement": "inhibition in vivo at 20 mg/kg", "setting": "Mus musculus [6]", "result": 97, "unit": "%"}]}
{"smiles": "CC(C)=CCC[C@](C)(O[C@@H]1O[C@H](CO)[C@@H](O)[C@H](O)[C@H]1O)[C@H]1CC[C@]2(C)[C@@H]1[C@H](O)C[C@@H]1[C@@]3(C)CC[C@H](O)C(C)(C)[C@@H]3[C@@H](O[C@@H]3O[C@H](CO)[C@@H](O)[C@H](O)[C@H]3O[C@@H]3OC[C@@H](O)[C@H](O)[C@H]3O)C[C@]12C", "note": "[NOTOGINSENOSIDE R1]", "values": [{"measurement": "inhibition in vivo at 100 mg/kg", "setting": "Mus musculus [1]", "result": 87, "unit": "%"}, {"measurement": "inhibition in vivo at 100 mg/kg", "setting": "Mus musculus [2]", "result": 89, "unit": "%"}]}
{"smiles": "CC(C)=CCC[C@](C)(O[C@@H]1O[C@H](CO[C@@H]2O[C@H](CO)[C@@H](O)[C@H](O)[C@H]2O)[C@@H](O)[C@H](O)[C@H]1O)[C@H]1CC[C@]2(C)[C@@H]1[C@H](O)C[C@@H]1[C@@]3(C)CC[C@H](O)C(C)(C)[C@@H]3[C@@H](O[C@@H]3O[C@H](CO)[C@@H](O)[C@H](O)[C@H]3O)C[C@]12C", "note": "[notoginsenoside-R6]", "values": [{"measurement": "inhibition in vivo at 100 mg/kg", "setting": "Mus musculus [1]", "result": 32, "unit": "%"}, {"measurement": "inhibition in vivo at 100 mg/kg", "setting": "Mus musculus [2]", "result": 44, "unit": "%"}]}
